# Experimental data collected from several papers.
# Compare with care: the assays were run in different laboratories.
# Read-out: cell growth or viability
Compound,cell line,technique,tested at,time,quantity,result
CCNc1nc(Nc2ccc(F)c(Cl)c2)c2ccccc2n1,Vero,MTT,125 µg/mL,,viability,52.9%
C=C1CC[C@H]2C(C)=CC[C@H]3C(=C)C(=O)O[C@@H]3[C@@H]12,CHO-K1,MTT,,72 h,CC50,7.3 µM
Cn1cnc2c1c(=O)n(CC(=O)Nc1c(Cl)cccc1Cl)c(=O)n2C,Vero,MTT,62.5 µg/mL,,viability,99.8%
O=C1CCN(C(=O)Nc2ccc(F)c(Cl)c2)CN1Cc1ccc(F)cc1F,AML12HBV10,MTT,,48 h,CC50,> 50 µM
COC(=O)c1[nH]c(C(=O)OC)c(-c2c[nH]c3ccc(Cl)cc23)c1-c1c[nH]c2ccc(Cl)cc12,RAW264.7,resazurin,,72 h,CC50,> 10 µM
COc1ccc2c(Cc3ccccc3F)c3n(c(=O)c2c1OC)CCc1cc2c(cc1-3)OCO2,L929,CCK-8,,24 h,IC50,26.1 µM
CC(=O)O[C@H]1C(=O)[C@@]2(C)[C@H]([C@H](OC(=O)c3ccccc3)[C@]3(O)C[C@H](OC(=O)[C@H](O)[C@@H](NC(=O)c4ccccc4)c4ccccc4)C(C)=C1C3(C)C)[C@]1(OC(C)=O)CO[C@@H]1C[C@@H]2O,SMMC-7721,MTT,,48 h,IC50,4.27 µM
O=S(=O)(NNc1nnc(Cl)c2ccccc12)c1ccc(F)cc1,Vero,MTT,500 µg/mL,,viability,4.75%
CC(C)=CCc1c(O)c(CC=C(C)C)c2occ(-c3ccc(O)cc3)c(=O)c2c1O,RAW264.7,MTT,100 µg/mL,24 h,viability,91.4%
